Measurements from ChEMBL document CHEMBL1121690, “Inhibition of cholesterol side-chain cleavage. 3. 22-azacholesterol analogues bearing aryl-substituted side chains” (J Med Chem, 1981).

Legend:
Conditions in all cases: cattle
[1] = biological target: T1, cholesterol side-chain cleavage cytochrome P450 (mitochondrial) (Bos taurus, UniProt P00189); experiment: Percent inhibition of cholesterol side-chain cleavage cytochrome P450 at 0.1 uM in bovine adrenocortical mitochondrial acetone powder preparations
T1 sequence (P00189 whole entry): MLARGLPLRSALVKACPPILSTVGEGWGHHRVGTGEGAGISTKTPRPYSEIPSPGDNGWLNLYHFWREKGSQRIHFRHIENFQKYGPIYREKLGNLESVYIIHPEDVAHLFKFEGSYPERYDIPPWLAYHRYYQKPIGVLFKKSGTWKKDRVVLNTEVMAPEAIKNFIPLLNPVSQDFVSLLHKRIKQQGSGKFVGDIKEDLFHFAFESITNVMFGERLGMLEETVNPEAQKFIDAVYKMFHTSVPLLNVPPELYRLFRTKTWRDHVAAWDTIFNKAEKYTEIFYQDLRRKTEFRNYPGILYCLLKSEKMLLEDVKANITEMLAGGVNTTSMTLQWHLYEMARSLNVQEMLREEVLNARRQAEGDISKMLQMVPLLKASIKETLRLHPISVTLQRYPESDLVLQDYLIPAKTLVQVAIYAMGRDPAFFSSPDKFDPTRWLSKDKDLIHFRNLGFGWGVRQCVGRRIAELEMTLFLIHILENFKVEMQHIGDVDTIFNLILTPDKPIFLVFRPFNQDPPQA
Procedure, shortened: (§1)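 Inhibitors were dissolved in DMF and added to the incubation mixture before the substrate, at final concentrations of 100 µM or less. Activity was taken from the change in isotope ratios between zero time and 2 h, read by liquid scintillation counting after the isocaproic acid was driven off by heating under vacuum.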

[2] = biological target: T1, cholesterol side-chain cleavage cytochrome P450 (mitochondrial); experiment: Percent inhibition of cholesterol side-chain cleavage cytochrome P450 at 1 uM in bovine adrenocortical mitochondrial acetone powder preparations; procedure, shortened: as §1
[3] = biological target: T1, cholesterol side-chain cleavage cytochrome P450 (mitochondrial); experiment: Percent inhibition of cholesterol side-chain cleavage cytochrome P450 at 10 uM in bovine adrenocortical mitochondrial acetone powder preparations; procedure, shortened: as §1
[4] = biological target: T1, cholesterol side-chain cleavage cytochrome P450 (mitochondrial); experiment: Percent inhibition of cholesterol side-chain cleavage cytochrome P450 at 100 uM in bovine adrenocortical mitochondrial acetone powder preparations; procedure, shortened: as §1

| SMILES | inhibition at 0.1 µM [1] | inhibition at 1 µM [2] | inhibition at 10 µM [3] | inhibition at 100 µM [4] |
| --- | --- | --- | --- | --- |
| CC(NC(=O)Cc1cccc(I)c1)C1CCC2C3CC=C4CC(O)CCC4(C)C3CCC12C (centres undefined) | – | 18% | 73% | – |
| CC(NC(=O)Cc1ccccc1)C1CCC2C3CC=C4CC(O)CCC4(C)C3CCC12C (centres undefined) | 28% | – | 44% | – |
| CC(C(=O)NCc1ccccc1)C1CCC2C3CC=C4CC(O)CCC4(C)C3CCC12C (centres undefined) | – | – | 31% | 45% |
| CC(NCCc1ccc(Cl)cc1)C1CCC2C3CC=C4CC(O)CCC4(C)C3CCC12C (centres undefined) | – | 22% | – | – |
| COc1ccc(CC(=O)NC(C)C2CCC3C4CC=C5CC(O)CCC5(C)C4CCC23C)cc1 (centres undefined) | 38% | – | – | – |
| CC(NC(=O)Cc1ccc(Cl)cc1)C1CCC2C3CC=C4CC(O)CCC4(C)C3CCC12C (centres undefined) | 25% | – | – | – |
| COc1ccc(CCNC(C)C2CCC3C4CC=C5CC(O)CCC5(C)C4CCC23C)cc1 (centres undefined) | -6% | – | 40% | – |

Results, then the compound that gave them:

| inhibition at 0.1 µM [1] | inhibition at 1 µM [2] | inhibition at 10 µM [3] | inhibition at 100 µM [4] | SMILES |
| --- | --- | --- | --- | --- |
| 9% | 53% | 84% | 84% | CC(NC(=O)c1ccccc1)C1CCC2C3CC=C4CC(O)CCC4(C)C3CCC12C (centres undefined) |
| – | 22% | 49% | 39% | CC(NC(=O)Cc1ccc([N+](=O)[O-])cc1)C1CCC2C3CC=C4CC(O)CCC4(C)C3CCC12C (centres undefined) |
| 19% | – | – | – | CC(NC(=O)CCc1ccccc1)C1CCC2C3CC=C4CC(O)CCC4(C)C3CCC12C (centres undefined) |
